Screens (PubChem)
CHRM4 agonist = human M4 muscarinic receptor agonists, primary screen, CHO-K1 cells, Fluo-8 calcium fluorescence | 0.14% of 360,000 active | CHO-K1 hM4/Gqi5; vehicle 0%, full acetylcholine response 100% | AID 624127, 2012 | Muscarinic acetylcholine receptor M4 (Homo sapiens), P08173 | activation, % at 3 µM;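 active = activation above the run mean over all test wells plus 3 SD, cut at about 32% in these data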;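 also: peak over basal fluorescence ratio per well then scaled between controls; 0% = DMSO wells and 100% = acetylcholine at EC100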
Target sequence (P08173 whole entry, looked up): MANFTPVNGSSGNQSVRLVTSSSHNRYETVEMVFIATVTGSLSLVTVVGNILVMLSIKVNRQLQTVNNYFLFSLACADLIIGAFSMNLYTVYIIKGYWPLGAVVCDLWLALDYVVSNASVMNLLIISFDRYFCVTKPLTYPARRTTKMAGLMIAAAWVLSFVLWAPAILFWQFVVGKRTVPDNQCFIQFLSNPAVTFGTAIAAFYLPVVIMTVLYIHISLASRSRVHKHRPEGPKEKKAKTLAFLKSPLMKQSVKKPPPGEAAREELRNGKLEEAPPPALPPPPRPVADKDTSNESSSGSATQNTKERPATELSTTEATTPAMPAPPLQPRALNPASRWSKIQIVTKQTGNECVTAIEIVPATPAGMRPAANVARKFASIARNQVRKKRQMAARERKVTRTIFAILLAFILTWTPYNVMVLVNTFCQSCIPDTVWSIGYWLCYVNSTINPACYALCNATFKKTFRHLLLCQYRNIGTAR
M5 antag = human M5 muscarinic receptor antagonists, primary screen, CHO cells, Fluo-8 calcium fluorescence. Muscarinic acetylcholine receptor M5 (Homo sapiens), P08912. CHO-hM5 cells, ACh EC80. inhibition, % at 3 µM. 0.59% of 360,000 active;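 active = inhibition above a per-plate cutoff, the mean of that plate's test compounds plus 3 SD, cut at about 27% in these data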;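 also: 0% = acetylcholine EC80 with DMSO and 100% = DMSO without agonist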
CHRM5 agonist = human M5 muscarinic receptor agonists, primary screen, CHO-K1 cells, Fluo-8 calcium fluorescence | AID 624037, 2012 | CHO-K1 hM5 cells; 0% DMSO wells, 100% maximal acetylcholine response | activation, % at 3 µM | 0.19% of 360,000 active;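 active = activation above the run's mean over test compounds plus 3 SD, cut at about 23% in these data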;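 also: signal is peak over basal fluorescence ratio across the kinetic read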
M5 PAM = human M5 muscarinic receptor positive allosteric modulators, primary screen, CHO-K1 cells, Fluo-8 calcium fluorescence. Muscarinic acetylcholine receptor M5 (Homo sapiens), P08912. CHO-K1 hM5, ACh EC20 PAM; 0% = ACh EC20, 100% = ACh EC100. activation, % at 3 µM. 0.3% of 360,000 active. AID 624038, 2012;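 active = activation above the run cutoff, the mean activation of all test compounds plus 3 SD, cut at about 18% in these data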
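Probe or stimulus: acetylcholine, EC20 level; Assay system: human M5 receptor in CHO-K1 cells; Schedule: compound preincubation 140 s before EC20 acetylcholine addition; Technique: intracellular calcium via Fluo-8 fluorescence; Dosing: single-point, 3 µM nominal; Read-out basis: percent activation from peak-over-basal fluorescence ratio, scaled EC20-to-EC100 acetylcholine; Repeats: one well per compound, no replicates.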
M4 antag = human M4 muscarinic receptor antagonists, primary screen, CHO cells, Fluo-8 calcium fluorescence | CHO-hM4 cells, ACh EC80 | inhibition, % at 3 µM | AID 624125, 2012 | 0.73% of 360,000 active | Muscarinic acetylcholine receptor M4 (Homo sapiens), P08173;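 active = inhibition above its plate's cutoff, the mean inhibition of sample wells plus 3 SD, cut at about 27% in these data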;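 also: 0% = acetylcholine EC80 with DMSO and 100% = DMSO without agonist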
M4 PAM = human M4 muscarinic receptor positive allosteric modulators, primary screen, CHO-K1 cells, Fluo-8 calcium fluorescence; 0.4% of 360,000 active; activation, % at 3 µM; Muscarinic acetylcholine receptor M4 (Homo sapiens), P08173; CHO-K1 hM4/Gqi5, ACh EC20; 0% = ACh EC20, 100% = maximal ACh;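 active = activation above its plate's cutoff, the mean activation of sample wells plus 3 SD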
* = called active by the depositor; + = active, no number. This is a sample that favours compounds with a hit; in the whole collection about 1.9% have one here.

SMILES | CHRM4 agonist | M5 antag | CHRM5 agonist | M5 PAM | M4 antag | M4 PAM
CCCNC(=O)CN1C(=O)NC(Cc2c[nH]c3ccccc23)C1=O (centres undefined) | -0.9 | 14.5 | -4.1 | -3.4 | 2.9 | -4.6
C(=C\c1ccccc1)/CN1CCN(C(c2cc3ccccc3o2)c2nnnn2-c2ccc3c(c2)OCCO3)CC1 (centres undefined) | 0.9 | 42.4* | -3.6 | -22.8 | 13.5 | -10.3
CCc1ccc(NC(=O)CS(=O)CC(=O)Nc2ccc(F)cc2F)cc1 (centres undefined) | 0.1 | 6.5 | -6.6 | -2.6 | -5.2 | 31.0*
Cn1c(SCC(=O)N2CCCCCC2)nc2c(c1=O)SCC2 | 0.2 | 20.0 | -1.1 | -6.0 | -1.5 | 1.3
CN(c1ccccc1)S(=O)(=O)c1cccc(NC(=O)c2cccc(C#N)c2)c1 | 20.1 | 32.9* | 5.9 | -16.4 | 8.5 | -12.1
CNCCNC[C@H](Cc1cccc2ccccc12)NCCc1ccccc1 | 2.1 | 12.4 | 0.5 | -1.1 | 5.2 | -1.9
Cn1c(Br)nc2c1c(=O)n(CC(O)COc1ccccc1)c(=O)n2C (centres undefined) | 34.3* | 3.4 | 0.5 | -7.7 | 1.5 | -4.3
COC(=O)[C@]1(C)N[C@H](CN(C)C(=O)c2ccccc2)[C@@H]2C(=O)N(Cc3ccccc3)C(=O)[C@@H]21 | 0.7 | 0.0 | 0.1 | -3.0 | -11.2 | -0.5
Cc1ccccc1-c1nc(CSc2nc3c(c(=O)[nH]2)CCC3)c(C)o1 | -1.9 | -4.2 | 3.1 | 8.7 | -6.9 | 8.0
CC(O)[C@@H](C(=O)N1CCNCC1)n1cc(CCCCN)nn1 (some centres undefined) | + | -7.4 | 0.8 | -4.8 | 9.3 | -20.2
N=C(N)SCC1=CCS(=O)(=O)C1 | 19.4 | 31.5* | -1.9 | -19.6 | 20.8 | -9.0
O=C(C1CCN(S(=O)(=O)N2CCC3(CC2)OCCO3)CC1)N1CCc2ccccc2C1 | 6.4 | -4.4 | 4.6 | -2.0 | -1.0 | 2.7
COc1ccc(NC(=O)/C(Cl)=C(/Cl)S(=O)Cc2ccc(Cl)cc2)cn1 (centres undefined) | 4.2 | 22.7 | -0.6 | -1.7 | 30.2* | -3.9
O=C(C1CCCCC1)N1CCN=C1SCc1cccnc1 | 0.6 | 0.1 | 1.2 | -3.2 | -5.3 | -1.9
Cc1ccc(CNC(=O)[C@H]2O[C@@H](n3ccc(N)nc3=O)[C@H](O)[C@@H]2O)o1 | 1.9 | -13.7 | 1.0 | 9.8 | -16.8 | 20.4*
O=C(Nc1ccc(N2CCN(c3ncccc3C(F)(F)F)CC2)nc1)c1cccs1 | 17.7 | 18.9 | -10.2 | -32.2 | 27.3* | -51.0
CC(Sc1nnc(C2CC2)n1Cc1ccccc1)C(=O)N1CCNC1=O (centres undefined) | 0.8 | -3.5 | 0.2 | 5.3 | -2.9 | 2.5
CCOc1ccc(/C=C/C2=Cc3c(sc(NC(=O)CSc4n[nH]c(N)n4)c3C#N)C(C)(C)C2)cc1 | 7.5 | 22.7 | 7.9 | 8.1 | 47.3* | -1.8
Cc1ccc(NC(=O)CCCSc2ccccc2)cc1S(=O)(=O)N1CCOCC1 | 15.4 | 1.6 | 2.6 | -7.5 | 1.5 | -15.3
CC(=O)Nc1ccccc1OCC(=O)c1cc(C)n(Cc2cccs2)c1C | 12.3 | 29.7* | 6.1 | -17.0 | 22.4 | -8.3
O=C(c1ccc(-c2ccc(Cl)cc2Cl)o1)N1CCOCC1 | -0.7 | -12.6 | -0.6 | 9.7 | -6.6 | -10.7
CC1=C(C)C(=O)C(N2CCOCC2)=CC1=O | 2.0 | 11.7 | 6.6 | 21.2* | 1.8 | 8.7
CCOC(=O)C1CCCN(C(=O)COc2ccccc2O)C1 (centres undefined) | 4.5 | 2.7 | 49.5* | -28.6 | 3.3 | -2.6
Cc1c(C)n(-c2ccccc2)c2ncnc(NCCN(C)C)c12 | 0.0 | 4.4 | -5.3 | -2.1 | 2.5 | 0.4
CC(C(=O)Nc1ccc2c(c1)OCCO2)c1ccc([N+](=O)[O-])cc1 (centres undefined) | 17.1 | 1.4 | 32.3* | -10.6 | 2.6 | -9.9
SMILES | CHRM4 agonist | M5 antag | CHRM5 agonist | M5 PAM | M4 antag | M4 PAM
CCc1cc(=O)oc2cc(OCC(=O)O)c(Cl)cc12 | 0.7 | -8.2 | -8.7 | 20.2* | 11.7 | 5.3
O=C(c1ccc(Cl)cc1)C1CCCN(Cc2cnn(-c3ccccc3)c2)C1 (centres undefined) | 9.6 | 9.0 | -13.6 | -17.2 | -7.4 | -13.0
CCCn1c(=S)[nH]c2cc(C(=O)NCC3CCCO3)ccc2c1=O (centres undefined) | 4.4 | 4.2 | 3.8 | -5.3 | 7.2 | -2.2
C=C(C)COc1ccc2c(C)c(CC(=O)N3C[C@H]4C[C@@H](C3)c3cccc(=O)n3C4)c(=O)oc2c1C | 0.4 | -1.0 | -1.9 | -4.6 | -2.4 | -1.4
CC(=O)c1c(O)cc(=O)oc1-c1ccc(C)cc1 | 1.0 | 0.4 | 1.9 | 5.8 | -8.8 | -1.8
COc1ccc(N2C(=O)c3cccc4cccc(c34)C2=O)cc1 | 0.3 | 8.6 | 0.9 | 1.7 | 0.6 | -4.4
CC(C)C(C(=O)NCc1ccccc1)N1CCN(c2ccccc2F)CC1 (centres undefined) | 3.5 | -2.2 | 0.6 | -0.9 | -12.0 | 1.6
CCOC(=O)C1(C)CCCCN1C(=O)c1cccnc1 (centres undefined) | 0.7 | -15.3 | 0.6 | -2.0 | -16.1 | 19.3*
COc1ccccc1CNc1nc(NCc2ccccc2SC)c2sccc2n1 | 12.8 | 30.3* | 1.6 | -14.0 | 32.3* | -9.4
COc1ccc(C(=O)NCc2ccc3c(c2)cc(C)n3C)cc1OC | 2.1 | 10.5 | 1.4 | 0.0 | -2.4 | 4.9
O=C(COc1cccc(C(F)(F)F)c1)Nc1ccc(S(=O)(=O)N2CCCCC2)cc1 | 5.5 | 7.2 | -0.8 | -6.1 | -2.7 | -3.5
COc1ccc2nc3ccccc3nc2c1NC(=O)c1ccccc1Cl | 7.1 | 27.9* | 0.1 | -13.6 | 2.8 | -10.4
CC1(C)Cc2c(cnn2-c2ccccc2)C(=O)/C1=N\NC(=O)c1ccncc1 | 1.4 | -5.2 | 2.6 | 1.3 | 2.2 | 18.0*
O=C(C[n+]1ccc(Cc2ccccc2)cc1)Nc1ccc([N+](=O)[O-])cc1Cl | 0.9 | 2.6 | -9.8 | -9.5 | 27.2* | -20.5
CCCCCC(=O)NNC1=NCC(Cc2cccc(Cl)c2)S1 (centres undefined) | 0.2 | 2.6 | -0.4 | 8.5 | 0.2 | 2.9
CCCCS(=O)(=O)/C=C\C=C/S(=O)(=O)CCCC | 3.6 | 14.1 | 8.1 | 10.2 | 37.2* | 3.7
CCCn1c(NC(=O)CN2C(=O)NC3(CCCC3)C2=O)nc2ccccc21 | 3.2 | -3.5 | -1.4 | -1.7 | -28.3 | 23.2*
O=C(c1[nH]c(C(F)(F)F)nc1-c1ccccc1)N1CCN(c2ccccc2)CC1 | 0.6 | 5.1 | 1.4 | 2.7 | -11.5 | 1.8
